# An excerpt weighted towards active compounds, which were near 3.1% of everything screened.
# SENP8 block-1 = blocks human SENP8 cleavage of Nedd8 substrate; Q96LD8; recombinant SENP8, Nedd8 substrate fluorescence; inhibition, % at 20 µM; hit rate 0.64% among 360,000; in the data active = inhibition mostly above about 40%, no sharp cut-off; inactive = mostly below about 27%
# SENP7 block = SENP7 protease inhibition. Q9BQF6. recombinant SENP7, Z-RLRGG-aminoluciferin luminescence, 40 min. inhibition, % at 5 µM. hit rate 1.5% among 330,000;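 active = inhibition above about 50% at the single test dose, limit read from the data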;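 also: plate controls were DMSO with enzyme for no effect and no enzyme buffer wells for full effect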
# SENP6 block = SENP6 protease inhibition; Q9GZR1; Recombinant SENP6 catalytic domain, aminoluciferin luminescence; inhibition, % at 10 µM; hit rate 1.8% among 330,000; AID 2599;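 active = inhibition above about 50% at the single tested dose, limit read from the data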;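 also: plate controls were DMSO wells with enzyme for no effect and DMSO wells lacking enzyme for full effect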
# Target sequence (Q9GZR1 628-1112 limits assumed): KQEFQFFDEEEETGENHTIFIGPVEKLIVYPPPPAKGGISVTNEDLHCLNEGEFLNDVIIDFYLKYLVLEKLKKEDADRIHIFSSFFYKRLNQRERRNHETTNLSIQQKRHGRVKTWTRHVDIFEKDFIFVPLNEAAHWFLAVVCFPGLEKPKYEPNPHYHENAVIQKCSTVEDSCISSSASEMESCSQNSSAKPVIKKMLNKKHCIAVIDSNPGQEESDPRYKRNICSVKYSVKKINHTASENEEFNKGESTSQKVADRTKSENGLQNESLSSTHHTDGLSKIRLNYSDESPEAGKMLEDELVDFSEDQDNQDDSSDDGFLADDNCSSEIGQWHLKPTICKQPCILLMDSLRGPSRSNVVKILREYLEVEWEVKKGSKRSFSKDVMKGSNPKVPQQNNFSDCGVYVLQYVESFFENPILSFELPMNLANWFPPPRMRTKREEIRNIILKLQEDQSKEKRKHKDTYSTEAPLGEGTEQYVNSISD
# SENP8 block-2 = SENP8 protease inhibition. Q96LD8. hit rate 1.2% among 330,000. AID 2540. purified SENP8, Z-RLRGG-aminoluciferin cleavage, luminescence. inhibition, % at 10 µM; in the data active = inhibition above about 50%
# UBC13 inh = human UBC13 polyubiquitination inhibition. UBC13 polyubiquitin chain formation, TR-FRET. P61088. inhibition, % at 20 µM. hit rate 0.47% among 330,000; in the data active = inhibition above about 45%, passing the limit was not always enough
# Target sequence (P61088 whole entry, looked up): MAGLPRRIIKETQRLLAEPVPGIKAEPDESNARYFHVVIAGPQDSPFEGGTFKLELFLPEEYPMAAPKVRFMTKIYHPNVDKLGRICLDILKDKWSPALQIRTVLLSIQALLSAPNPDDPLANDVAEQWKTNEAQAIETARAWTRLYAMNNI
# Apaf-1 inh = blocks human Apaf-1 apoptosome activity | AID 489030 | O14727 | hit rate 0.71% among 330,000 | inhibition, % at 20 µM | reconstituted apoptosome caspase-3 activity, DEVD-Rh110 fluorescence; active = inhibition of at least 40% at 20 µM;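 also: plate controls were DMSO wells for no effect and DEVD-CHO caspase inhibitor wells for full effect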
#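 System: Apoptosome proteins | Medium: Hepes pH 7.5 with detergent and BSA | Also added: Cytochrome c trigger plus (Z-DEVD)2-Rh110 caspase-3 substrate | Incubation: 30 min compound preincubation, 50 min activation, room temperature | Detection: Rhodamine 110 fluorescence at Ex 480/Em 540 nm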
# SENP8 conf = human SENP8 inhibition, confirmed | shares compounds with SENP7 block | Recombinant SENP8, Z-RLRGG-aminoluciferin luminescence, 60 min | inhibition, % at 12.5 µM | hit rate 40% among 6,200;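 active = mean inhibition across replicates above about 50%, limit read from the data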
# SENP6 confirm = human SENP6 inhibition, confirmed; inhibition, % at 12.5 µM; AID 488915; recombinant SENP6, Z-RLRGG-aminoluciferin luminescence; hit rate 58% among 6,200; shares compounds with SENP7 block
# SENP7 confirm = human SENP7 inhibition, confirmed | shares compounds with SENP7 block | recombinant SENP7, Z-RLRGG-aminoluciferin luminescence, 40 min | inhibition, % at 12.5 µM | hit rate 69% among 6,200 | AID 488917
# Casp3 SENP sel = caspase-3 inhibition (SENP selectivity assay) | purified caspase-3, Z-DEVD-aminoluciferin luminescence, 60 min | inhibition, % at 12.5 µM | hit rate 60% among 6,200 | shares compounds with SENP7 block;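 active = mean inhibition above about 50%, limit read from the data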;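 also: plate controls were enzyme with DMSO for no effect and wells without caspase-3 for full effect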
# SENP luc ctr = interferes with luciferase luminescence in SENP counter-screen | shares compounds with SENP7 block | Pre-incubated SENP8/Z-RLRGG-aminoluciferin, luciferase luminescence interference | inhibition, % at 12.5 µM | hit rate 39% among 6,200 | AID 488919;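 active = mean inhibition above about 50% when retested at one dose, limit read from the data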;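 also: plate controls were DMSO wells with completed reaction for no effect and substrate without enzyme for full effect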
# Numbers without * were called inactive; i = inactive; / = no result shown.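 The calls were made as follows, unless noted: active = mean inhibition above about 50% in the one-dose retest (limit read from the data); inactive = the rest.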
SMILES,SENP8 block-1,SENP7 block,SENP6 block,SENP8 block-2,UBC13 inh,Apaf-1 inh,SENP8 conf,SENP6 confirm,SENP7 confirm,Casp3 SENP sel,SENP luc ctr
O=C(Nc1ccc2c(c1)OCO2)c1cnc(Cl)c(Cl)c1,8,61*,59*,45,-4,10,4,52*,85*,69*,10
CCC(=O)OCCNc1cc(Sc2nc3ccccc3s2)c2nonc2c1[N+](=O)[O-],60*,44,72*,41,-34,46*,1,12,-4,-2,-3
CCOC(=O)c1cnc(Nc2nc3ccccc3o2)nc1C,0,95*,84*,80*,-2,-15,74*,75*,99*,93*,34
COc1ccccc1C(=O)O/N=C(\N)c1ccccc1Cl,8,2,6,12,1,-5,/,/,/,/,/
O=C1/C(=C/c2cccc(F)c2)Oc2cc(O)ccc21,-256,47,52*,36,-8,2,70*,64*,81*,44,34
CC1CCN(c2cc(N(C)CCO)c([N+](=O)[O-])c3nonc23)CC1,28,90*,2,4,-63,3,9,7,-2,-5,-7
O=C(Nc1ccc2c(c1)oc1ccccc12)c1ccc(Br)o1,-25,77*,48,21,4,-9,6,16,28,11,5
COc1ccc(NC(=O)c2ccccc2)cc1,15,58*,51*,41,1,13,31,32,78*,79*,57*
CCc1noc(C)c1C(=O)NCCN1C(=O)S/C(=C\c2ccccc2F)C1=O,25,/,/,/,/,/,/,/,/,/,/
COc1cncc(C#Cc2ccccn2)c1,9,/,/,/,/,/,/,/,/,/,/
CCCCSCc1nc2nc(Cl)c(Cl)nc2[nH]1,-5,/,/,/,/,/,/,/,/,/,/
Cc1ccc(Cn2ccnc2C(=O)Nc2ccccc2)cc1,4,73*,79*,51*,2,14,4,0,47,9,22
COc1ccc(N(CC(=O)NCCOc2ccccc2)S(=O)(=O)c2ccc(C)cc2)cc1,16,-2,-19,-3,2,29,/,/,/,/,/
Nc1ccc2oc(-c3ccc4nc[nH]c4c3)nc2c1,-321,58*,67*,30,-11,-1,54*,55*,86*,80*,50*
CCOC(=O)Nc1ccc(C(=O)Oc2ccccc2)c(O)c1,1,53*,43,21,0,4,29,33,69*,20,43
C=CCc1cccc(/C=N/NC(=O)CNc2ccccc2OC)c1O,2,5,-6,1,-2,24,/,/,/,/,/
Cn1cccc1C(=O)C(=O)Nc1ccccc1C(F)(F)F,11,-12,-6,-16,-8,6,/,/,/,/,/
CC1CCN(S(=O)(=O)c2nnc(NC(=O)c3cccc([N+](=O)[O-])c3)s2)CC1,24,1,7,-5,-10,8,/,/,/,/,/
O=C(O)c1cccc(-c2noc(-c3cccc(Cl)c3)n2)c1,10,101*,99*,98*,-20,11,99*,100*,103*,98*,96*
Cc1ccc(/C=N\NC(=O)c2csnn2)cc1,24,50*,55*,30,-5,27,41,39,77*,81*,28
CCOc1ccc(OCc2ccc(C(=O)N/N=C(\C)c3ccccn3)cc2)cc1,4,/,/,/,/,/,/,/,/,/,/
O=C(CCCN1C(=O)/C(=C/c2ccccc2Cl)SC1=S)NCCCN1CCOCC1,22,21,52*,22,18,13,50*,44,65*,30,40
N#Cc1ccccc1NCc1ccccc1,-388,-7,-31,-9,12,10,/,/,/,/,/
O=S1(=O)CC(N2CCN(CCO)CC2)CN1Cc1ccccc1 (stereo not drawn),13,/,/,/,/,/,/,/,/,/,/
O=[N+]([O-])c1cccc(/C=N/Nc2ccccn2)c1,24,55*,56*,26,4,0,-2,-5,74*,17,-2
SMILES,SENP8 block-1,SENP7 block,SENP6 block,SENP8 block-2,UBC13 inh,Apaf-1 inh,SENP8 conf,SENP6 confirm,SENP7 confirm,Casp3 SENP sel,SENP luc ctr
Cc1cc2ccccc2n1CCNC(=O)C1CCCC1,-52,4,-3,2,-1,6,/,/,/,/,/
COc1cc(/C=N/O)ccc1OCc1ccccc1Cl,8,50*,67*,41,-11,10,43,55*,79*,33,59*
CC1(C)OC(=O)C(=CNc2cccc(O)c2)C(=O)O1,3,7,-27,2,-5,-9,/,/,/,/,/
C#CCOCCOCCOCCNc1nc(N2CCOCC2)nc(N2CCN(C(=O)[C@H](Cc3cc4ccccc4[nH]3)n3cc([C@@H](N)C(C)CC)nn3)CC2)n1 (stereo partly drawn),-11,5,-12,-2,26,18,/,/,/,/,/
O=C1c2ccccc2CN2C(=O)c3ccccc3CN12,10,2,-7,1,-1,-3,/,/,/,/,/
O=C(Nc1ccc(C(=O)O)cc1)Nc1ccc(F)cc1F,5,77*,83*,69*,3,1,77*,73*,93*,91*,76*
CCc1ccc(/C=C2/SC(=S)N(CCCC(=O)Nc3cccc(C(=O)O)c3)C2=O)cc1,35,/,/,/,/,/,/,/,/,/,/
COc1ccc2nc(NCCCO)[nH]c2c1,12,8,-4,-7,5,-7,/,/,/,/,/
COC(=O)c1c(-c2cccnc2)csc1NC(=O)c1ccc2c(c1)OCO2,-465,95*,72*,73*,1,5,12,21,21,36,0
Cc1cccc(S(=O)(=O)NC(=O)C2(C)CCN2C(=O)CCC2CCCC2)c1 (stereo not drawn),2,/,/,/,/,/,/,/,/,/,/
O=[N+]([O-])c1ccc(O)c(/C=N/Nc2ccccc2Cl)c1,29,50*,50*,36,-16,10,6,12,23,20,18
CC1Cc2cc(/C=C3/SC(=S)N(C)C3=O)ccc2O1 (stereo not drawn),25,63*,74*,61*,-6,3,10,20,38,52*,-5
O=C(Nc1ccc(F)c(Cl)c1)NC1CC1,8,-2,-8,-2,10,-9,/,/,/,/,/
COC(=O)c1nn(-c2ccc3c(c2)CCN3C(C)=O)cc1O,-293,85*,91*,75*,15,-11,-5,82*,97*,96*,84*
O=C(Nc1nccs1)c1ccc2c(c1)OCO2,6,48,63*,44,1,3,-5,8,68*,67*,0
